Where “and” joins values, the source holds several entries; their conditions need not be identical. Equal values may be shown once.
These compounds were tested on HEK-293T (assay: Multiplex assay against HEK293T). Details: human, 12 h, 1 µM, compound concentration 1 uM.
Assay type: toxicity, cell-based
Summary of the method: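 Tubulin, mitochondrial-mass and membrane-permeability phenotypes are per cents of healthy-nucleus cells. Cells were gated by CellPathfinder machine learning into Hoechst high-intensity objects or normal cells, normal cells into healthy, pyknosed or fragmented nuclei, and pyknosed cells into mitotic or apoptotic. Before that, live cells stained at seeding with Hoechst33342, BioTracker Green Microtubule Cytoskeleton Dye, MitoTracker Red and Annexin V Alexa Fluor 680 were imaged on a CQ1 microscope at 37°C and 5% CO2 after compound addition.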

Structure (SMILES) | Population Apoptotic (%) | Population Fragmented Nuclei (%) | Population Healthy Nuclei (%) | Population Hoechst High Intensity Objects (%) | Population Membrane Permeable-Phenotype (%) | Population Mitochondria Different-Phenotype (%) | Population Mitotic Cells (%) | Population Normal (%) | Population Pyknosed Nuclei (%) | Population Tubulin-Different-Phenotype (%)
CC(C)(C)c1ccc(S(=O)(=O)Nc2ccc(Cl)cc2C(=O)c2cc[n+]([O-])cc2)cc1 [VERCIRNON] | 32% and 52% | 10% and 5% | 77% and 84% | 7% | 0% | 33% and 51% | 68% and 47% | 92% | 12% and 10% | 21% and 22%
O=C(O)Cc1ccccc1Nc1c(Cl)cccc1Cl [DICLOFENAC] | 36% and 52% | 7% | 77% and 79% | 5% and 10% | 0% | 53% and 61% | 63% and 47% | 94% and 89% | 14% and 13% | 32% and 23%

Same assay, conditions: human, 12 h, 1 µM, compound concentration 1 uM

Structure (SMILES) | Total Cell Count
CC(C)(C)c1ccc(S(=O)(=O)Nc2ccc(Cl)cc2C(=O)c2cc[n+]([O-])cc2)cc1 [VERCIRNON] | 428 and 424
O=C(O)Cc1ccccc1Nc1c(Cl)cccc1Cl [DICLOFENAC] | 376 and 324

Same assay, conditions: human, 12 h, 10 µM, compound concentration 10 uM

Structure (SMILES) | Population Apoptotic (%) | Population Fragmented Nuclei (%) | Population Healthy Nuclei (%) | Population Hoechst High Intensity Objects (%) | Population Membrane Permeable-Phenotype (%) | Population Mitochondria Different-Phenotype (%) | Population Mitotic Cells (%) | Population Normal (%) | Population Pyknosed Nuclei (%) | Population Tubulin-Different-Phenotype (%)
CC(C)(C)c1ccc(S(=O)(=O)Nc2ccc(Cl)cc2C(=O)c2cc[n+]([O-])cc2)cc1 [VERCIRNON] | 30% and 39% | 6% and 4% | 83% and 82% | 6% and 5% | 0% and 1% | 35% and 51% | 69% and 60% | 93% and 94% | 10% and 13% | 37% and 27%
O=C(O)Cc1ccccc1Nc1c(Cl)cccc1Cl [DICLOFENAC] | 30% and 57% | 7% | 77% and 75% | 6% and 14% | 0% | 45% and 68% | 69% and 42% | 93% and 85% | 14% and 17% | 35%

Same assay, conditions: human, 12 h, 10 µM, compound concentration 10 uM

Structure (SMILES) | Total Cell Count
CC(C)(C)c1ccc(S(=O)(=O)Nc2ccc(Cl)cc2C(=O)c2cc[n+]([O-])cc2)cc1 [VERCIRNON] | 451 and 344
O=C(O)Cc1ccccc1Nc1c(Cl)cccc1Cl [DICLOFENAC] | 480 and 370

Same assay, conditions: human, 24 h, 1 µM, compound concentration 1 uM

Structure (SMILES) | Population Apoptotic (%) | Population Fragmented Nuclei (%) | Population Healthy Nuclei (%) | Population Hoechst High Intensity Objects (%) | Population Membrane Permeable-Phenotype (%) | Population Mitochondria Different-Phenotype (%) | Population Mitotic Cells (%) | Population Normal (%) | Population Pyknosed Nuclei (%) | Population Tubulin-Different-Phenotype (%)
CC(C)(C)c1ccc(S(=O)(=O)Nc2ccc(Cl)cc2C(=O)c2cc[n+]([O-])cc2)cc1 [VERCIRNON] | 41% and 28% | 8% | 81% | 6% and 5% | 0% | 21% and 32% | 58% and 71% | 93% and 94% | 9% | 15% and 16%
O=C(O)Cc1ccccc1Nc1c(Cl)cccc1Cl [DICLOFENAC] | 30% and 45% | 7% and 6% | 76% and 78% | 3% and 10% | 0% | 44% and 37% | 69% and 54% | 96% and 89% | 15% and 14% | 24% and 9%

Same assay, conditions: human, 24 h, 1 µM, compound concentration 1 uM

Structure (SMILES) | Total Cell Count
CC(C)(C)c1ccc(S(=O)(=O)Nc2ccc(Cl)cc2C(=O)c2cc[n+]([O-])cc2)cc1 [VERCIRNON] | 522 and 521
O=C(O)Cc1ccccc1Nc1c(Cl)cccc1Cl [DICLOFENAC] | 456 and 418

Same assay, conditions: human, 24 h, 10 µM, compound concentration 10 uM

Structure (SMILES) | Population Apoptotic (%) | Population Fragmented Nuclei (%) | Population Healthy Nuclei (%) | Population Hoechst High Intensity Objects (%) | Population Membrane Permeable-Phenotype (%) | Population Mitochondria Different-Phenotype (%) | Population Mitotic Cells (%) | Population Normal (%) | Population Pyknosed Nuclei (%) | Population Tubulin-Different-Phenotype (%)
CC(C)(C)c1ccc(S(=O)(=O)Nc2ccc(Cl)cc2C(=O)c2cc[n+]([O-])cc2)cc1 [VERCIRNON] | 22% and 28% | 10% and 7% | 77% and 82% | 3% and 5% | 1% and 0% | 15% and 31% | 77% and 71% | 96% and 94% | 12% and 9% | 20% and 23%
O=C(O)Cc1ccccc1Nc1c(Cl)cccc1Cl [DICLOFENAC] | 25% and 49% | 10% | 77% and 75% | 4% and 9% | 0% | 29% and 50% | 74% and 50% | 95% and 90% | 12% and 14% | 29% and 26%

Same assay, conditions: human, 24 h, 10 µM, compound concentration 10 uM

Structure (SMILES) | Total Cell Count
CC(C)(C)c1ccc(S(=O)(=O)Nc2ccc(Cl)cc2C(=O)c2cc[n+]([O-])cc2)cc1 [VERCIRNON] | 594 and 437
O=C(O)Cc1ccccc1Nc1c(Cl)cccc1Cl [DICLOFENAC] | 650 and 462

Same assay, conditions: human, 48 h, 1 µM, compound concentration 1 uM

Structure (SMILES) | Population Apoptotic (%) | Population Fragmented Nuclei (%) | Population Healthy Nuclei (%) | Population Hoechst High Intensity Objects (%) | Population Membrane Permeable-Phenotype (%) | Population Mitochondria Different-Phenotype (%) | Population Mitotic Cells (%) | Population Normal (%) | Population Pyknosed Nuclei (%) | Population Tubulin-Different-Phenotype (%)
CC(C)(C)c1ccc(S(=O)(=O)Nc2ccc(Cl)cc2C(=O)c2cc[n+]([O-])cc2)cc1 [VERCIRNON] | 28% and 32% | 16% and 14% | 76% and 81% | 2% | 0% and 2% | 16% and 14% | 71% and 67% | 97% | 7% and 4% | 13% and 12%
O=C(O)Cc1ccccc1Nc1c(Cl)cccc1Cl [DICLOFENAC] | 23% and 33% | 11% and 15% | 82% and 79% | 2% | 1% | 22% and 16% | 76% and 66% | 97% | 6% and 4% | 15% and 10%

Same assay, conditions: human, 48 h, 1 µM, compound concentration 1 uM

Structure (SMILES) | Total Cell Count
CC(C)(C)c1ccc(S(=O)(=O)Nc2ccc(Cl)cc2C(=O)c2cc[n+]([O-])cc2)cc1 [VERCIRNON] | 834 and 877
O=C(O)Cc1ccccc1Nc1c(Cl)cccc1Cl [DICLOFENAC] | 730 and 697

Same assay, conditions: human, 48 h, 10 µM, compound concentration 10 uM

Structure (SMILES) | Population Apoptotic (%) | Population Fragmented Nuclei (%) | Population Healthy Nuclei (%) | Population Hoechst High Intensity Objects (%) | Population Membrane Permeable-Phenotype (%) | Population Mitochondria Different-Phenotype (%) | Population Mitotic Cells (%) | Population Normal (%) | Population Pyknosed Nuclei (%) | Population Tubulin-Different-Phenotype (%)
CC(C)(C)c1ccc(S(=O)(=O)Nc2ccc(Cl)cc2C(=O)c2cc[n+]([O-])cc2)cc1 [VERCIRNON] | 21% and 25% | 13% and 12% | 81% and 80% | 3% and 2% | 2% and 1% | 12% and 18% | 78% and 75% | 96% and 97% | 5% and 7% | 14% and 15%
O=C(O)Cc1ccccc1Nc1c(Cl)cccc1Cl [DICLOFENAC] | 36% | 12% and 16% | 80% and 75% | 3% and 4% | 1% and 0% | 17% and 36% | 63% | 96% and 95% | 7% | 18% and 17%

Same assay, conditions: human, 48 h, 10 µM, compound concentration 10 uM

Structure (SMILES) | Total Cell Count
CC(C)(C)c1ccc(S(=O)(=O)Nc2ccc(Cl)cc2C(=O)c2cc[n+]([O-])cc2)cc1 [VERCIRNON] | 929 and 586
O=C(O)Cc1ccccc1Nc1c(Cl)cccc1Cl [DICLOFENAC] | 883 and 649

From ChEMBL document CHEMBL5724801, “EUbOPEN Chemogenomics Library - Multiplex” (2024)
